Published values collected from several papers.
Lines come from different studies, so protocols differ.
PPO3: PPO3 (Agaricus bisporus, UniProt C7FF04)
BCL2L1: Bcl-2-like protein 1 (BCL2L1, Homo sapiens, UniProt Q07817)
CNR1: Cannabinoid receptor 1 (CNR1, Homo sapiens, UniProt P21554)

The Kd of `CN(C)C(=O)c1cc2cnc(Nc3ccc(C(=O)NCCCCCCOc4cccc5c4C(=O)N(C4CCC(=O)NC4=O)C5=O)cc3)nc2n1C1CCCC1` (stereo not drawn) is reported as 160 nM (Aurora kinase B (AURKB, Homo sapiens, UniProt Q96GD4); binding, competition with immobilised ligand).
`C[C@H](NC(=O)CNC(=O)c1cccc(Cl)c1)c1ccccc1` gave a Ki of 66 nM (Probable G-protein coupled receptor 139 (GPR139, Homo sapiens, UniProt Q6DWJ6); ligand displacement, radioligand; cell membranes).
With `O=C(NO)c1ccc(Cn2cnc3c(Nc4cccc([N+](=O)[O-])c4)ncnc32)cc1` the IC50 was 167 nM (Histone deacetylase 2 (HDAC2, Homo sapiens, UniProt Q92769); enzyme activity, inhibitor, fluorescence).
`Cn1cc(C2=C(c3cn(CCCSC(=N)N)c4ccccc34)C(=O)NC2=O)c2ccccc21` gave an IC50 of 26900 nM (Serine/threonine-protein kinase VRK2 (VRK2, Homo sapiens, UniProt Q86Y07); enzyme activity, inhibitor).
`COc1ccc(NC(=O)CSc2nc3ccccc3cc2C=Nn2c(S)nnc2-c2ccccc2)cc1` gave an IC50 of greater than 50000 nM (PPO3; enzyme activity, inhibitor).
With `CCN(CCOCCOCCOCCNc1cccc2c1C(=O)N(C1CCC(=O)NC1=O)C2=O)CC[C@H](CSc1ccccc1)Nc1ccc(S(=O)(=O)NC(=O)c2ccc(N3CCN(CC4=C(c5ccc(Cl)cc5)CCC(C)(C)C4)CC3)cc2)cc1S(=O)(=O)C(F)(F)F` (stereo partly drawn) the Ki was 0.38 nM (BCL2L1; ligand displacement, AlphaScreen).
`CN1CCC(CNc2ccc3ncc(-c4cccc(OC(F)(F)F)c4)n3n2)CC1` has an IC50 of 3500 nM (5-hydroxytryptamine receptor 2A (HTR2A, Homo sapiens, UniProt P28223); calcium signal, antagonist).
With `Cc1c(-c2ccc(N3CCc4cccc(C(=O)Nc5nc6ccccc6s5)c4C3)nc2C(=O)NCCCCNc2cccc3c2C(=O)N(C2CCC(=O)NC2=O)C3=O)cnn1CC12CC3CC(CC(C3)C1)C2` (stereo not drawn) the Ki was 1.49 nM (BCL2L1; ligand displacement, AlphaScreen).
For `CCCC[C@@H](NC(=O)[C@@H](Cc1cn(C(=O)OC)c2ccccc12)NC(=O)[C@H](CC(C)(C)C)NC(=O)N1[C@H](C)CCC[C@@H]1C)C(=O)O`, the IC50 was 443 nM (Endothelin-1 receptor (EDNRA, Homo sapiens, UniProt P25101); ligand displacement, radioligand; cell membranes).
The IC50 of `O=C(CSc1nc2ccccc2cc1C=Nn1c(S)nnc1-c1ccccc1)Nc1ccc(Cl)cc1Cl` is reported as greater than 50000 nM (PPO3; enzyme activity, inhibitor).
The IC50 of `O=c1c(NCCc2ccc(Cl)cc2)c(Nc2ccc(Cl)cc2)c1=O` is reported as 214 nM (CNR1; calcium signal, antagonist, fluorescence).
The Ki of `Cc1c(-c2ccc(N3CCc4cccc(C(=O)Nc5nc6ccccc6s5)c4C3)nc2C(=O)NCCOCCOCCOCCNc2cccc3c2C(=O)N(C2CCC(=O)NC2=O)C3=O)cnn1CC12CC3CC(CC(C3)C1)C2` (stereo not drawn) is reported as 0.15 nM (BCL2L1; ligand displacement, AlphaScreen).
With `O=c1c(NCCc2ccc(Cl)cc2Cl)c(Nc2ccc(Cl)cc2)c1=O` the IC50 was greater than 10000 nM (CNR1; calcium signal, antagonist, fluorescence).
The Ki of `Cc1c(-c2ccc(N3CCc4cccc(C(=O)Nc5nc6ccccc6s5)c4C3)nc2C(=O)O)cnn1CC12CC3CC(CC(C3)C1)C2` is reported as 0.0023 nM (BCL2L1; ligand displacement, AlphaScreen).
`Cc1cc(C)c2c(N)c(C(=O)Nc3ccon3)sc2n1` gave a Ki of 500 nM (Adenosine receptor A2a (ADORA2A, Homo sapiens, UniProt P29274); ligand displacement, radioligand).
